Data from ChEMBL document CHEMBL1156231, “Alkylation of a human telomere sequence by heterotrimeric chlorambucil PI polyamide conjugates” (Bioorg Med Chem, 2010).
Calls of active or inactive are those of the source. The rule behind the calls is not given here.

What was measured:
Nucleic Acid [1] = experiment: Binding affinity to human telomeric DNA expressed in Escherichia coli DH5alpha assessed as alkylation of G and C rich strand at 10 nM after 24 hrs by PAGE analysis
How it was run: (§1)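 5'-Texas Red-labelled telomere-containing DNA fragment (insert cloned and propagated in E. coli DH5a, PCR-amplified, purified), alkylated with conjugate at various concentrations in 5 mM sodium phosphate buffer pH 7.0, 10% DMF, room temperature, 24 h. Reaction stopped with calf thymus DNA and heating 95 °C, 5 min. Alkylation sites read by high-resolution denaturing polyacrylamide gel electrophoresis.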

Nucleic Acid [2] = experiment: Binding affinity to human telomeric DNA expressed in Escherichia coli DH5alpha assessed as alkylation of complementary C rich site at 50 to 200 nM after 24 hrs by PAGE analysis; how it was run: as §1
Nucleic Acid [3] = experiment: Binding affinity to human telomeric DNA expressed in Escherichia coli DH5alpha assessed as alkylation of G rich 5^-GGTTAGGGTTA-3^ strand at 50 to 200 nM after 24 hrs by PAGE; how it was run: as §1

CN(C)CCCNC(=O)c1nc(NC(=O)c2nc(NC(=O)c3nc(NC(=O)CCNC(=O)CCNC(=O)c4nc(NC(=O)c5nc(NC(=O)c6nc(NC(=O)CCCc7ccc(N(CCCl)CCCl)cc7)cn6C)cn5C)cn4C)cn3C)cn2C)cn1C
Activity (Nucleic Acid [1]): Active | Activity (Nucleic Acid [2]): Active | Activity (Nucleic Acid [3]): inactive
